Measurements as given in ChEMBL document CHEMBL1268918, “1,3-Benzoxazole-4-carbonitrile as a novel antifungal scaffold of β-1,6-glucan synthesis inhibitors” (Bioorg Med Chem, 2010).
Values after ≈ are worked out from the molar mass of the structure shown.

Tests used:
[1] = Octanol-phosphate buffer partition coefficient, log D of the compound at pH 7.4; type: physicochemical
In short: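 Compound was shaken 30 min in equal volumes of n-octanol and phosphate-buffered saline at pH 7.4, then centrifuged at 3000 rpm for 10 min. Each layer was assayed by LC/MS, and log D was taken from the partition ratio.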

[2] = Solubility in water at pH 6.8; type: physicochemical
Candida albicans [3] = experiment: Antifungal activity against FLCZ-susceptible Candida albicans ATCC 90028 assessed as concentration required to 80% growth inhibition using alamar blue staining after 18 to 72 hrs by microdilution method; type: functional
In short: (§1)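 Serial broth microdilution in YPD medium (1% yeast extract, 2% peptone, […]). Starting cell density (1 × 10³–1 × 10⁴ cells/mL) and incubation time (18–72 h) were set per strain by growth speed. MIC-1 is the lowest drug concentration giving 80% growth inhibition relative to the drug-free control.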

Candida albicans [4] = experiment: Antifungal activity against FLCZ-resistant Candida albicans ATCC MYA-573 assessed as concentration required to 80% growth inhibition using alamar blue staining after 18 to 72 hrs by microdilution method; type: functional; in short: as §1
Nakaseomyces glabratus [5] = experiment: Antifungal activity against Candida glabrata ATCC 48435 assessed as concentration required to 80% growth inhibition using alamar blue staining after 18 to 72 hrs by microdilution method; type: functional
In short: (§2)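 Serial dilution in YPD medium (1% yeast extract, 2% peptone, […]), incubated at 37 °C. Inoculum was 1×10³–1×10⁴ cells/mL and incubation 18–72 h, both chosen per strain. MIC-1 is the lowest concentration giving 80% inhibition relative to a drug-free control.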

Candida tropicalis [6] = experiment: Antifungal activity against Candida tropicalis ATCC 44508 assessed as concentration required to 80% growth inhibition using alamar blue staining after 18 to 72 hrs by microdilution method; type: functional; conditions: read-out: MIC; in short: as §2
Pichia kudriavzevii [7] = experiment: Antifungal activity against Candida krusei ATCC 44507 assessed as concentration required to 80% growth inhibition using alamar blue staining after 18 to 72 hrs by microdilution method; type: functional; in short: as §2
Saccharomyces cerevisiae = experiment: Antifungal activity against Saccharomyces cerevisiae YPH500 assessed as concentration required to 50% growth inhibition using alamar blue staining after 18 to 72 hrs by microdilution method; type: functional
In short: (§3)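 Serial broth microdilution in RPMI 1640 with 0.165 M MOPS. Inoculum was 1×10³–1×10⁴ cells/mL and incubation ran 18–72 h, both set per strain by growth rate, at 30 °C. MIC-2 is the lowest drug concentration giving 50% growth inhibition versus a drug-free control.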

Candida albicans [8] = experiment: Antifungal activity against Candida albicans ATCC 24433 assessed as concentration required to 50% growth inhibition using alamar blue staining after 18 to 72 hrs by microdilution method; type: functional; in short: as §3
Nakaseomyces glabratus [9] = experiment: Antifungal activity against Candida glabrata ATCC 48435 assessed as concentration required to 50% growth inhibition using alamar blue staining after 18 to 72 hrs by microdilution method; type: functional; in short: as §3
Candida tropicalis [10] = experiment: Antifungal activity against Candida tropicalis IAM 4965 assessed as concentration required to 50% growth inhibition using alamar blue staining after 18 to 72 hrs by microdilution method; type: functional; in short: as §3
Pichia kudriavzevii [11] = experiment: Antifungal activity against Candida krusei ATCC 44507 assessed as concentration required to 50% growth inhibition using alamar blue staining after 18 to 72 hrs by microdilution method; type: functional; in short: as §3
[12] = Metabolic stability in human liver microsomes at 1 uM after 30 mins; type: ADME, Microsome; conditions: read-out: Stability
In short: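 Compound was preincubated with human liver microsomes (0.5 mg/mL protein) in sodium phosphate buffer pH 7.4 for 20 min at 37 °C. NADPH started the reaction, and MeOH stopped it after 30 min. Samples were centrifuged at 4 °C, and parent loss was quantified by LC/MS/MS.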

Structure (SMILES)	logD [1]	solubility [2] [µg/mL]	MIC (Candida albicans [3]) [µg/mL]	MIC (Candida albicans [4]) [µg/mL]	MIC (Nakaseomyces glabratus [5]) [µg/mL]	MIC (Candida tropicalis [6]) [µg/mL]	MIC (Pichia kudriavzevii [7]) [µg/mL]	MIC (Saccharomyces cerevisiae) [µg/mL]	MIC (Candida albicans [8]) [µg/mL]	MIC (Nakaseomyces glabratus [9]) [µg/mL]	MIC (Candida tropicalis [10]) [µg/mL]	MIC (Pichia kudriavzevii [11]) [µg/mL]	remaining at 0.5 h, 1 µM [12] [%]
Cc1c(-c2ccccc2)c(N2CC[C@H](N(C)C)C2)c2oc(C3=CCCC3)nc2c1C#N	5.2	< 2	4 (≈ 9.7 µM)	4 (≈ 9.7 µM)	0.5 (≈ 1.21 µM)	1 (≈ 2.42 µM)	16 (≈ 38.8 µM)						
Cc1c(-c2ccccc2)c(N2CC[C@H](N(C)C)C2)c2oc(C3CCCC3)nc2c1C#N	4.9	< 2	0.125 (≈ 0.302 µM)	0.125 (≈ 0.302 µM)	0.032 (≈ 0.0772 µM)	0.063 (≈ 0.152 µM)	2 (≈ 4.82 µM)						
Cc1c(-c2ccccc2)c(N2CC[C@H](N(C)C)C2)c2oc(N)nc2c1C#N	3.3	18 (≈ 49.8 µM)	1 (≈ 2.77 µM)	2 (≈ 5.53 µM)	0.125 (≈ 0.346 µM)	0.5 (≈ 1.38 µM)	2 (≈ 5.53 µM)						
CN(C)[C@H]1CCN(c2c(-c3ccccc3)c3c(c4nc(C5CC5)oc24)C(=O)OC3)C1	2.6	310 (≈ 768 µM)	1 (≈ 2.48 µM)	1 (≈ 2.48 µM)	0.25 (≈ 0.62 µM)	0.25 (≈ 0.62 µM)	2 (≈ 4.96 µM)						
Cc1nc2c(C#N)c(C)c(-c3ccccc3)c(N3CC[C@H](N(C)C)C3)c2o1	3.3	120 (≈ 333 µM)	2 (≈ 5.55 µM)	2 (≈ 5.55 µM)	0.25 (≈ 0.694 µM)	0.25 (≈ 0.694 µM)	4 (≈ 11.1 µM)						
Cc1c(-c2ccccc2)c(N2CC[C@H](N(C)C)C2)n2nc(C(C)(C)C)nc2c1C#N			0.25 (≈ 0.621 µM)	0.5 (≈ 1.24 µM)	0.125 (≈ 0.311 µM)	0.125 (≈ 0.311 µM)	8 (≈ 19.9 µM)	0.063 (≈ 0.157 µM)	> 4	0.063 (≈ 0.157 µM)	0.25 (≈ 0.621 µM)	> 4	9
Cc1c(-c2ccccc2)c(N2CC[C@H](N(C)C)C2)c2oc(C3CC3)nc2c1C#N	3.9	10 (≈ 25.9 µM)	0.063 (≈ 0.163 µM)	0.063 (≈ 0.163 µM)	0.032 (≈ 0.0828 µM)	0.032 (≈ 0.0828 µM)	0.125 (≈ 0.323 µM)						
CN(C)[C@H]1CCN(c2c(-c3ccccc3)cc(C#N)c3oc(C(C)(C)C)nc23)C1								4 (≈ 10.3 µM)	> 4	> 4	> 4	> 16	
